From ChEMBL document CHEMBL1131244, “New alkenyldiarylmethanes with enhanced potencies as anti-HIV agents which act as non-nucleoside reverse transcriptase inhibitors” (J Med Chem, 1998)

What was measured:
[1] = target: Human immunodeficiency virus type 1 reverse transcriptase (Human immunodeficiency virus 1, UniProt Q72547); test: Inhibitory activity against human immunodeficiency virus (HIV) - 1 reverse transcriptase with rCdG as the template primer
Method in brief: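 Reactions stopped with ice-cold 10% trichloroacetate, filtered through GF/C membrane, washed with ethanol, radiolabel counted by Cerenkov counting. AZTTP and nevirapine as positive controls; IC50 reported.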

[2] = system: CCRF-CEM; test: The compound is evaluated for the cytotoxic concentration for the mock-infected CEM cells; type: functional; conditions: Homo sapiens
Method in brief: (§1)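 XTT cytoprotection assay in CEM-SS cells infected with HIV-1 RF, with uninfected cultures for cytotoxicity, in presence of fetal calf serum. Data as percent of uninfected drug-free control. EC50 is 50% protection from cytopathicity; CC50 is 50% cell death in uninfected cells; TI = CC50/EC50. Triplicates on each of two sister plates, plate EC50s averaged. Confirmed by supernatant RT and p24.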

[3] = system: CEM-SS; test: Inhibitory concentration for cytopathicity of HIV-1 RF in CEM-SS cells; NA means there was no observed inhibition of HIV-1 cytopathicity up to the cytotoxic concentration in uninfected cells.; type: functional, cell-based; method in brief: as §1
[4] = system: CEM-SS; test: Inhibitory concentration for cytopathicity of HIV-1 in CEM-SS cells; type: functional, cell-based; conditions: Homo sapiens; method in brief: as §1
[5] = system: CEM-SS; test: The compound is evaluated for the therapeutic index, which is the CC50 divided by the EC50.; type: functional; method in brief: as §1

Row | SMILES | IC50 [1] | EC50 [4] | CC50 [2] | EC50 [3] | TI [5]
1 | COC(=O)c1cc(C(=CCCO)c2cc(Br)c(OC)c(C(=O)OC)c2)cc(Br)c1OC | 31.6 µM | 6 µM | > 316 µM |  | >52
2 | CC=C(c1cc(Br)c(OC)c(C(=O)OC)c1)c1cc(Br)c(OC)c(C(=O)OC)c1 | 26 µM |  | 10 µM | Not Active | 
3 | COC(=O)c1cc(C(=CCCO)c2cc(Cl)c(OC)c(C(=O)OC)c2)cc(Cl)c1OC | > 100 µM | 8.6 µM | 16.8 µM |  | 2

Second part, led by results:

Row | IC50 [1] | EC50 [4] | SMILES | CC50 [2] | EC50 [3] | TI [5]
4 | > 100 µM |  | CC1(C)OC(=O)c2cc(C(=CCCO)c3cc(Cl)c4c(c3)C(=O)OC(C)(C)O4)cc(Cl)c2O1 | 18.8 µM | Not Active | 
5 | > 100 µM |  | COC(=O)c1cc(C(=CC(=O)OC(C)(C)C)c2cc(Cl)c(OC)c(C(=O)OC)c2)cc(Cl)c1OC | > 100 µM | Not Active | 
6 | > 100 µM | 180 µM | COc1c(Cl)cc(C(=CCCCC(=O)O)c2cc(Cl)c(OC)c(C(=O)O)c2)cc1C(=O)O | > 316 µM |  | 1.7
